The results in this text go back to PubChem BioAssay.

Calls of active or inactive are those of the source.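 How the source made its calls, unless noted: active means GFP response above 150% of the DMSO level; inconclusive means fewer than 70 events counted for a yeast strain; inactive means the rest.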

A short description of assay [1]: RPL19A-GFP modulators, yeast TOR pathway, confirmation, cell-based, S. cerevisiae, flow cytometry, cherry picks, mother/daughter gates (AID 2270;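 active means GFP response below 50% of the DMSO control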). To be noted: S. cerevisiae RPL19A-GFP strain, 3 h, at 10 µM, stronger effect = lower value, 100 = same GFP as DMSO wells.
A short description of assay [2]: LAP4-GFP expression modulators in yeast, confirmation, cell-based, cherry picks, flow cytometry, mother/daughter gates (AID 2271;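 active means GFP response above 150% of the DMSO control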;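 further: ratio of sample to DMSO plate mean so 100% equals DMSO level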). To be noted: S. cerevisiae LAP4-GFP strain, 3 h, at 10 µM, stronger effect = higher value, 100 means same as DMSO control. An outline of the steps:
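Material: Alexa 633-stained baker's yeast GFP-fusion strain; Compound dosing: single test-compound dose, 10 µM final; Incubation: 30 °C, 3 h compound incubation, rotating; Detection: HT flow cytometry, GFP fluorescence channel; Control set: positive rapamycin (400 ng/mL), negative DMSO.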

Assay [3] can be described thus: modulators of MEP2-GFP levels in yeast, confirmation, S. cerevisiae, flow cytometry GFP, cherry picks (AID 2272;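 active means GFP response above 150% of the DMSO control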;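 further: ratio of well signal to plate DMSO mean so 100% equals DMSO level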). To be noted: S. cerevisiae MEP2-GFP strain, 3 h, at 10 µM, stronger effect = higher value.
Assay [4] in a line: AGP1-GFP expression modulators, hit retest, confirmation, cell-based, flow cytometry, S. cerevisiae, cherry picks (AID 2273).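 Further: median GFP channel fluorescence over the whole cell population gate.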 To be noted: S. cerevisiae AGP1-GFP strain, 3 h, at 10 µM.
Assay [5] in a line: modulators of CIT2-GFP expression in yeast, confirmation, S. cerevisiae, GFP fusion, cherry picks, mother/daughter gates (AID 2274). As to conditions: S. cerevisiae CIT2-GFP strain, flow cytometry, 3 h, at 10 µM, stronger effect = higher value.
Setting [6] is: measured here: daughter cell gate.
Setting [7] is: measured here: mother cell gate.
[8] abbreviates: measured here: daughter cell gate response.
[9] abbreviates: measured here: mother cell gate response.

Take `O=S(=O)(c1ccccc1)N1N=C(c2cccs2)CC1c1ccc(Br)cc1` (stereo unspecified): the GFP response vs DMSO in assay [1] is 98% (inactive); in assay [1] (setting [6]), 99.4%; in assay [1] (setting [7]), 98.4%; in assay [3], 102% (inactive). Moreover, the results for the GFP response relative to DMSO in assay [2], in assay [2] (setting [8]) and in assay [2] (setting [9]) were 97.9% (inactive), 99.2% and 97.2%, respectively. Besides, the GFP response, % of DMSO in assay [4] is 98.3% (inactive); in assay [5], 98.3% (inactive); in assay [5] (setting [6]), 97.2%; in assay [5] (setting [7]), 97.3%.

As for `COC(=O)Cn1nc(-c2ccccc2)c2ccccc21`, the GFP response vs DMSO in assay [1] is 92% (inactive); in assay [1] (setting [6]), 88.5%; in assay [1] (setting [7]) it was 92.9%; in assay [3], 109% (inactive). The figures for the GFP response relative to DMSO in assay [2], in assay [2] (setting [8]) and in assay [2] (setting [9]) were 106% (inactive), 101% and 106%, respectively. The GFP response, % of DMSO in assay [4] is 97.3% (inactive); in assay [5] it was 102% (inactive); in assay [5] (setting [6]), 101%; in assay [5] (setting [7]) it was 98.1%.

Turning to `Oc1ccc(-c2csc(-c3ccccc3)n2)cc1O`, the GFP response vs DMSO in assay [1] was 97% (inactive); in assay [1] (setting [6]), 93.2%; in assay [1] (setting [7]) it was 96.5%; in assay [3] it was 101% (inactive). The values for the GFP response relative to DMSO in assay [2], in assay [2] (setting [8]) and in assay [2] (setting [9]) were 124% (inactive), 120% and 129%, respectively. Besides, the GFP response, % of DMSO in assay [4] is 96% (inactive); in assay [5], 93.4% (inactive); in assay [5] (setting [6]), 93.7%; in assay [5] (setting [7]), 90.8%.

On to `Cc1ccc2[nH]c3c(=O)n(CC(=O)N4CCN(C)CC4)ncc3c2c1`, for which the GFP response vs DMSO in assay [1] is 95% (inactive); in assay [1] (setting [6]) it was 93.4%; in assay [1] (setting [7]) it was 96.2%; in assay [3] it was 98.3% (inactive). Moreover, the values for the GFP response relative to DMSO in assay [2], in assay [2] (setting [8]) and in assay [2] (setting [9]) were 95.4% (inactive), 96% and 96.1%, respectively. In addition, the GFP response, % of DMSO in assay [4] is 99.3% (inactive); in assay [5], 101% (inactive); in assay [5] (setting [6]), 103%; in assay [5] (setting [7]) it was 101%.

As for `COc1ccc(N2C(=O)C(Cl)=C(N(CCO)Cc3ccccc3)C2=O)cc1`, the GFP response vs DMSO in assay [1] is 101% (inactive); in assay [1] (setting [6]), 99.1%; in assay [1] (setting [7]) it was 102%; in assay [3], 101% (inactive). In addition, the GFP response relative to DMSO in assay [2] was 98.2% (inactive); in assay [2] (setting [8]), 99.1%; in assay [2] (setting [9]), 99.4%. Moreover, the GFP response, % of DMSO was 102% (inactive) in assay [4], 100% (inactive) in assay [5], 101% in assay [5] (setting [6]) and 99.3% in assay [5] (setting [7]).

Take `COc1ccc(CC(=O)Oc2ccccc2C)cc1`: the GFP response vs DMSO in assay [1] was 98% (inactive); in assay [1] (setting [6]), 99.6%; in assay [1] (setting [7]), 98.3%; in assay [3], 102% (inactive). Also, the figures for the GFP response relative to DMSO in assay [2], in assay [2] (setting [8]) and in assay [2] (setting [9]) were 100% (inactive), 97.9% and 98.5%, respectively. The GFP response, % of DMSO is 94.3% (inactive) in assay [4], 96.4% (inactive) in assay [5], 96.4% in assay [5] (setting [6]) and 95.6% in assay [5] (setting [7]).

For `O=C1c2ccsc2SCCN1Cc1cccc(Cl)c1`, the GFP response vs DMSO in assay [1] was 95.4% (inactive); in assay [1] (setting [6]), 92.6%; in assay [1] (setting [7]), 95.8%; in assay [3], 98.3% (inactive). Also, the GFP response relative to DMSO in assay [2] is 108% (inactive); in assay [2] (setting [8]) it was 104%; in assay [2] (setting [9]), 110%. Further, the GFP response, % of DMSO in assay [4] is 98.7% (inactive); in assay [5], 99.7% (inactive); in assay [5] (setting [6]), 99.1%; in assay [5] (setting [7]) it was 101%.

Regarding `Cc1ccc(C(=O)NNC(=S)NC(=O)c2ccco2)cc1`, the GFP response vs DMSO is 112% (inactive) in assay [1], 113% in assay [1] (setting [6]), 109% in assay [1] (setting [7]) and 115% (inactive) in assay [3]. Besides, the GFP response relative to DMSO was 120% (inactive) in assay [2], 117% in assay [2] (setting [8]) and 121% in assay [2] (setting [9]). Further, the GFP response, % of DMSO in assay [4] was 103% (inactive); in assay [5], 108% (inactive); in assay [5] (setting [6]) it was 114%; in assay [5] (setting [7]) it was 102%.

`Cc1cc(Cl)ccc1N=c1ssnc1Cl`: the GFP response vs DMSO in assay [1] was 92.2% (inactive); in assay [1] (setting [6]) it was 94.2%; in assay [1] (setting [7]), 86.5%; in assay [3] it was 109% (inactive). In addition, the GFP response relative to DMSO in assay [2] was 133% (inactive); in assay [2] (setting [8]), 114%; in assay [2] (setting [9]), 145%. Besides, the GFP response, % of DMSO in assay [4] is 97.3% (inactive); in assay [5], 102% (inactive); in assay [5] (setting [6]), 103%; in assay [5] (setting [7]), 101%.

`Cc1cccc(Sc2ccc([N+](=O)[O-])cc2[N+](=O)[O-])n1`: the GFP response vs DMSO in assay [1] was 102% (inactive); in assay [1] (setting [6]), 100%; in assay [1] (setting [7]), 102%; in assay [3] it was 104% (inactive). Besides, the GFP response relative to DMSO was 97.4% (inactive) in assay [2], 100% in assay [2] (setting [8]) and 98.3% in assay [2] (setting [9]). Besides, the GFP response, % of DMSO was 101% (inactive) in assay [4], 100% (inactive) in assay [5], 101% in assay [5] (setting [6]) and 99.8% in assay [5] (setting [7]).

`Cc1ccc(N2C(=O)C(Cl)=C(NCc3ccccc3)C2=O)c(C)c1`: the GFP response vs DMSO is 96.2% (inactive) in assay [1], 95.2% in assay [1] (setting [6]), 97% in assay [1] (setting [7]) and 101% (inactive) in assay [3]. For the same compound, the GFP response relative to DMSO in assay [2] was 106% (inactive); in assay [2] (setting [8]) it was 104%; in assay [2] (setting [9]), 107%. The GFP response, % of DMSO in assay [4] is 100% (inactive); in assay [5], 94.4% (inactive); in assay [5] (setting [6]), 95.6%; in assay [5] (setting [7]), 94.4%.

As to `CCc1oc2ccccc2c1C(=O)CCN1CCCCC1`, the GFP response vs DMSO is 99.6% (inactive) in assay [1], 98.4% in assay [1] (setting [6]), 99.6% in assay [1] (setting [7]) and 101% (inactive) in assay [3]. Moreover, the values for the GFP response relative to DMSO in assay [2], in assay [2] (setting [8]) and in assay [2] (setting [9]) were 102% (inactive), 99.1% and 103%, respectively. The GFP response, % of DMSO was 101% (inactive) in assay [4], 98.8% (inactive) in assay [5], 99.2% in assay [5] (setting [6]) and 96.8% in assay [5] (setting [7]).

Turning to `Cc1ccc(/C=C/C(=O)NC2CCCCCCC2)o1`, the GFP response vs DMSO was 98.8% (inactive) in assay [1], 99.4% in assay [1] (setting [6]), 98.2% in assay [1] (setting [7]) and 102% (inactive) in assay [3]. The GFP response relative to DMSO in assay [2] was 125% (inactive); in assay [2] (setting [8]), 120%; in assay [2] (setting [9]), 130%. Moreover, the GFP response, % of DMSO was 90.8% (inactive) in assay [4], 101% (inactive) in assay [5], 105% in assay [5] (setting [6]) and 97.3% in assay [5] (setting [7]).

With `COc1cccc2c1Oc1ncccc1N(C(=O)CCC(=O)NCc1ccc(C)cc1)C2`, the GFP response vs DMSO in assay [1] is 101% (inactive); in assay [1] (setting [6]) it was 100%; in assay [1] (setting [7]) it was 103%; in assay [3], 99% (inactive). The values for the GFP response relative to DMSO in assay [2], in assay [2] (setting [8]) and in assay [2] (setting [9]) were 95.7% (inactive), 94.2% and 96.2%, respectively. In addition, the GFP response, % of DMSO in assay [4] is 106% (inactive); in assay [5], 98.8% (inactive); in assay [5] (setting [6]), 99.2%; in assay [5] (setting [7]), 98.1%.

In the case of `Cc1cccc(CSCc2ccc(C(=O)NC(C)C)o2)c1`, the GFP response vs DMSO in assay [1] is 101% (inactive); in assay [1] (setting [6]) it was 98.1%; in assay [1] (setting [7]), 101%; in assay [3], 96.8% (inactive). The GFP response relative to DMSO is 99.5% (inactive) in assay [2], 95.9% in assay [2] (setting [8]) and 99.4% in assay [2] (setting [9]). The GFP response, % of DMSO was 101% (inactive) in assay [4], 102% (inactive) in assay [5], 103% in assay [5] (setting [6]) and 99.3% in assay [5] (setting [7]).

`O=C(CSc1nc2ccsc2c(=O)n1CC1CCC(C(=O)O)CC1)c1ccc(F)cc1` (stereo unspecified): the GFP response vs DMSO in assay [1] is 102% (inactive); in assay [1] (setting [6]), 100%; in assay [1] (setting [7]), 103%; in assay [3] it was 100% (inactive). Besides, the GFP response relative to DMSO in assay [2] was 89% (inactive); in assay [2] (setting [8]) it was 89.5%; in assay [2] (setting [9]) it was 91.1%. The GFP response, % of DMSO in assay [4] is 94.6% (inactive); in assay [5], 92.6% (inactive); in assay [5] (setting [6]), 94.8%; in assay [5] (setting [7]), 92.3%.
